ChEMBL document CHEMBL4118213, “Drug efficacy of novel 3-O-methoxy-4-halo disubstituted 5,7-dimethoxy chromans; evaluated via DNA gyrase inhibition, bacterial cell wall lesion and antibacterial prospective” (Bioorg Med Chem, 2018)
Converted amounts (≈) assume the structure as drawn. The source made the active and inactive calls. No cut-off for these calls is given here.

Tests used:
[1] = system: Erythrocyte; test: Hemolytic activity in human RBC assessed as membrane mortification by measuring […] stabilization by absorbance method relative to control; assay type: ADME, cell-based; design: concentration or dose not given beside the values
Summary of the method: (§1)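 Human red blood cell membrane stabilization tested at various concentrations (n = 4) in 96-well format, with distilled water taken as 100% hemolysis. Absorbance read-out; IC50 taken from the percentage inhibition versus concentration curve.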

[2] = system: Escherichia coli; test: Antibacterial activity against Escherichia coli MTCC 443; assay type: functional
Summary of the method: (§2)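 MIC determined against six bacterial strains over a range of concentrations, with 1% DMSO as the untreated control and novobiocin as the standard. Values are averages of n = 5.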

[3] = system: Klebsiella pneumoniae; test: Antibacterial activity against Klebsiella pneumoniae MTCC 530; assay type: functional; summary of the method: as §2
[4] = target: DNA gyrase (Staphylococcus aureus) (UniProt P0A0K8+P20831); test: Inhibition of Staphylococcus aureus DNA gyrase assessed as reduction in relaxation of pBR322 DNA at 1.5 ug by […] analysis relative to control; assay type: protein-complex assay
DNA gyrase (Staphylococcus aureus), sequence (P0A0K8 2-644 limits assumed): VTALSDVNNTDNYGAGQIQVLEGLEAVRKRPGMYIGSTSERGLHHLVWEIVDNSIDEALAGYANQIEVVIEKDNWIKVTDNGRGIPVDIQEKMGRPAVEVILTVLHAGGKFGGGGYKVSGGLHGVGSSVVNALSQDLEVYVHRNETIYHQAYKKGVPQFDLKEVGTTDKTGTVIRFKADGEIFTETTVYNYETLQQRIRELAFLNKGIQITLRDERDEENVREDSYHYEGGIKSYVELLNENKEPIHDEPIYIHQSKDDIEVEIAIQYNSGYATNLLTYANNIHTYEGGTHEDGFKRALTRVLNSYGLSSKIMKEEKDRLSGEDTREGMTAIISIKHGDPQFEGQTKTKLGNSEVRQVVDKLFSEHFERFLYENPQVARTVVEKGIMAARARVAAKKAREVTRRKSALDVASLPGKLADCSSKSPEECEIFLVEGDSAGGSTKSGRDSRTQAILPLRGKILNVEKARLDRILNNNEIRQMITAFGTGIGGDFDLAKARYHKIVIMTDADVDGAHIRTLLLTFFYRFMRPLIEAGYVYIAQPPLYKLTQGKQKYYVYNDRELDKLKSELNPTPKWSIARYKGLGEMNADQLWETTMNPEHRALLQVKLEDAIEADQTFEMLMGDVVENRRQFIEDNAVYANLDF
DNA gyrase (Staphylococcus aureus), sequence (P20831 whole entry partner): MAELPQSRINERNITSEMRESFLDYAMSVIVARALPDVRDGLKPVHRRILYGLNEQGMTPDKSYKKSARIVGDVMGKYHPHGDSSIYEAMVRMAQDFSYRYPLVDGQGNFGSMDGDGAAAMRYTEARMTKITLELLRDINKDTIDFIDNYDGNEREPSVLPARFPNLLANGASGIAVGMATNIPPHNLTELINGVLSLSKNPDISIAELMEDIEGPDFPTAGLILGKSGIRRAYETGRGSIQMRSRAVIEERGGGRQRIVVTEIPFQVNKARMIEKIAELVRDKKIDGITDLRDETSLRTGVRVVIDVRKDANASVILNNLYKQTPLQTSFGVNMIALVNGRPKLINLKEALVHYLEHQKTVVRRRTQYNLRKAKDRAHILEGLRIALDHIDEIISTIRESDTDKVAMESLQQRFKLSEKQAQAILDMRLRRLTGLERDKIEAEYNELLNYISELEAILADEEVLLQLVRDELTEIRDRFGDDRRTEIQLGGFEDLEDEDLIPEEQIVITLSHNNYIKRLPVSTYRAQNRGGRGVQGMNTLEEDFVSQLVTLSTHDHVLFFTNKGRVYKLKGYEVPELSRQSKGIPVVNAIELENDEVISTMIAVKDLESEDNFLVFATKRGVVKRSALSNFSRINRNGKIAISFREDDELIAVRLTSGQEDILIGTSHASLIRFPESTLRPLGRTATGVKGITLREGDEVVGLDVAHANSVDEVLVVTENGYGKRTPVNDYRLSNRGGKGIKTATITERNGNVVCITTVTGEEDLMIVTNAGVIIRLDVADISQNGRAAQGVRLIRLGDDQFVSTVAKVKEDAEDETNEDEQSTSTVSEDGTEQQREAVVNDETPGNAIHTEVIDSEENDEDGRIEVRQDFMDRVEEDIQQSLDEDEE
Summary of the method: (§3)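 pBR322 DNA incubated with S. aureus DNA gyrase with or without compound (1.5 µg) and novobiocin as positive control. Products resolved by gel electrophoresis. IC50 from the dose–response curve; mean of duplicate or triplicate measurements.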

[5] = system: Erythrocyte; test: Hemolytic activity in human RBC assessed as membrane mortification by absorbance method; assay type: ADME, cell-based; summary of the method: as §1
[6] = target: DNA gyrase (Staphylococcus aureus, UniProt P0A0K8+P20831); test: Inhibition of Staphylococcus aureus DNA gyrase assessed as reduction in relaxation of pBR322 DNA by […] analysis; assay type: protein-complex assay; summary of the method: as §3
DNA gyrase, sequence (P0A0K8 whole entry): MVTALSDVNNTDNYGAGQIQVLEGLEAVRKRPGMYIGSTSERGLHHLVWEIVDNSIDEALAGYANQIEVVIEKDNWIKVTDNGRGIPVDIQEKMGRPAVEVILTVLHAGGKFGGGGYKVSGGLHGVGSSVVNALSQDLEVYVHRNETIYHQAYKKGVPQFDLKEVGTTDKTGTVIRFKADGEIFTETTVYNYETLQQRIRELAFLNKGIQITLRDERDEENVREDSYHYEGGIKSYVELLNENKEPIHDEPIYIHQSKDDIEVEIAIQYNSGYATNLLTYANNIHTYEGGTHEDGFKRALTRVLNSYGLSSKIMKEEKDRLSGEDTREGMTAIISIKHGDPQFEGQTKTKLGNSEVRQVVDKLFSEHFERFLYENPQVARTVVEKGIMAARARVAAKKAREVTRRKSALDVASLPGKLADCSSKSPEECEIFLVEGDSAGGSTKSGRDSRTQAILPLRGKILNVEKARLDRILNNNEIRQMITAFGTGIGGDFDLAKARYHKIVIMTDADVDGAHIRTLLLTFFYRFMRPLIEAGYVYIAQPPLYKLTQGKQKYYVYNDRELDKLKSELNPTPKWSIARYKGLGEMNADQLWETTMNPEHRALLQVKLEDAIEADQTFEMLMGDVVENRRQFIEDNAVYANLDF
DNA gyrase, sequence (P20831 whole entry): as the sequence (P20831 whole entry partner) above

[7] = system: Pseudomonas aeruginosa; test: Antibacterial activity against Pseudomonas aeruginosa MTCC 424; assay type: functional; summary of the method: as §2
[8] = system: Streptococcus pyogenes; test: Antibacterial activity against Streptococcus pyogenes MTCC 442; assay type: functional; summary of the method: as §2
[9] = system: Corynebacterium diphtheriae; test: Antibacterial activity against Corynebacterium diphtheriae MTCC 116; assay type: functional; summary of the method: as §2
[10] = Cytotoxicity against human MCF7 cells assessed as cell viability after 6 hrs by MTT assay relative to control; assay type: cell-based; design: concentration or dose not given beside the values; details: read-out: Activity
Summary of the method: (§4)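 MTT assay on MCF-7 and MCF-10 cells (n = 4), with DMSO as control and doxorubicin as standard. Viability was read at several times after treatment and calculated as mean OD/control OD × 100%.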

[11] = system: MCF10; test: Cytotoxicity against human MCF10 cells after 8 hrs by MTT assay; assay type: cell-based; details: mcf10, 8 h; summary of the method: as §4
[12] = system: MCF7; test: Cytotoxicity against human MCF7 cells after 8 hrs by MTT assay; assay type: cell-based; details: for Activity: human, mcf7, 8 h; summary of the method: as §4
[13] = Cytotoxicity against human MCF7 cells assessed as cell viability after 4 hrs by MTT assay relative to control; assay type: cell-based; design: concentration or dose not given beside the values; details: read-out: Activity; summary of the method: as §4
[14] = system: Corynebacterium diphtheriae; test: Antibacterial activity against Corynebacterium diphtheriae MTCC 116 assessed as cell wall degradation by measuring dead cells measured every 30 mins up to 180 mins by microscopic method; assay type: functional, organism-based
Summary of the method: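 C. diphtheriae was grown overnight in Loeffler medium and examined after treatment. Dead cells/cell debris were estimated every 30 min until whole-culture death. Total and dead cell stains were applied for 1 h in the dark at room temperature, then fluorescence was read at Ex 490/Em 525 and Ex 536/Em 617 nm, in triplicate.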

[15] = system: Erythrocyte; test: Hemolytic activity in human RBC assessed as mean absorbance (reference value: 0.1868 +/- 0.033); assay type: ADME, cell-based; summary of the method: as §1
[16] = system: Staphylococcus aureus; test: Antibacterial activity against Staphylococcus aureus MTCC 96; assay type: functional; summary of the method: as §2

## COc1cc(OS(=O)(=O)C(F)(F)F)c2c(c1C(C)=O)OC(C)(C)C=C2
[1]
  Activity: 98.84%
[2]
  MIC: 0.64 µg/mL (≈ 1.68 µM)
[3]
  MIC: 0.64 µg/mL (≈ 1.68 µM)
[4]
  inhibition: 94%
[5]
  IC50: 0.0012 µg/mL (≈ 0.00316 µM)
[6]
  IC50: 2.5 nM
[7]
  MIC: 0.84 µg/mL (≈ 2.21 µM)
[8]
  MIC: 0.83 µg/mL (≈ 2.18 µM)
[9]
  MIC: 0.04 µg/mL (≈ 0.105 µM)
[10]
  viability at 6 h: 16%
[11]
  Activity: Non-Toxic
[12]; Homo sapiens, MCF7, 8 h
  IC50: 10 nM
[13]
  viability at 4 h: 20%
[14]
  Activity: Active
[15]
  Activity: 0.4852
[16]
  MIC: 0.02 µg/mL (≈ 0.0526 µM)

## CO[C@@H]1[C@@H](OC(N)=O)[C@@H](O)[C@H](Oc2ccc3c(O)c(NC(=O)c4ccc(O)c(CC=C(C)C)c4)c(=O)oc3c2C)OC1(C)C [NOVOBIOCIN]
[2]
  MIC: 4.94 to 5 µg/mL (≈ 8.06 to 8.16 µM)
[3]
  MIC: 0.5 to 0.75 µg/mL (≈ 0.816 to 1.22 µM)
[7]
  MIC: 1.75 to 100 µg/mL (≈ 2.86 to 163 µM)
[8]
  MIC: 3.24 µg/mL (≈ 5.29 µM)
[9]
  MIC: 1.32 µg/mL (≈ 2.15 µM)
[16]
  MIC: 0.78 to 0.92 µg/mL (≈ 1.27 to 1.5 µM)

## CO[C@@H]1[C@@H](OC(=O)c2ccc(C)[nH]2)[C@@H](O)[C@H](Oc2ccc3c(O)c(NC(=O)c4ccc(O)c(CC=C(C)C)c4)c(=O)oc3c2Cl)OC1(C)C
[4]
  inhibition: 86%

## COc1cc(O)c2c(c1C(C)=O)OC(C)(C)C=C2
[1]
  Activity: 90.45%
[2]
  MIC: 0.88 µg/mL (≈ 3.54 µM)
[3]
  MIC: 0.9 µg/mL (≈ 3.62 µM)
[4]
  inhibition: 78 to 94%
[5]
  IC50: 0.0182 µg/mL (≈ 0.0733 µM)
[6]
  IC50: 7.5 nM
[7]
  MIC: 1.02 µg/mL (≈ 4.11 µM)
[8]
  MIC: 1 µg/mL (≈ 4.03 µM)
[9]
  MIC: 0.82 µg/mL (≈ 3.3 µM)
[10]
  viability at 6 h: 16%
[11]
  Activity: Non-Toxic
[12]
  Activity: Dose-dependent effect
[13]
  viability at 4 h: 20%
[14]
  Activity: Active
[15]
  Activity: 0.4624
[16]
  MIC: 0.1 µg/mL (≈ 0.403 µM)

## COc1cc(OC)c2c(c1C(C)=O)OC(C)(C)C(OC)C2F (configuration not stated)
[1]
  Activity: 85.15%
[2]
  MIC: 0.92 µg/mL (≈ 2.95 µM)
[3]
  MIC: 0.76 µg/mL (≈ 2.43 µM)
[4]
  inhibition: 78 to 94%
[5]
  IC50: 0.0922 µg/mL (≈ 0.295 µM)
[6]
  IC50: 9.5 nM
[7]
  MIC: 0.94 µg/mL (≈ 3.01 µM)
[8]
  MIC: 0.94 µg/mL (≈ 3.01 µM)
[9]
  MIC: 0.92 µg/mL (≈ 2.95 µM)
[10]
  viability at 6 h: 16%
[11]
  Activity: Non-Toxic
[12]
  Activity: Dose-dependent effect
[13]
  viability at 4 h: 20%
[14]
  Activity: Active
[15]
  Activity: 0.3947
[16]
  MIC: 0.16 µg/mL (≈ 0.512 µM)

## COc1cc(OC)c2c(c1C(C)=O)OC(C)(C)[C@@H](O)[C@H]2O
[1]
  Activity: 88.52%
[2]
  MIC: 0.84 µg/mL (≈ 2.83 µM)
[3]
  MIC: 0.92 µg/mL (≈ 3.1 µM)
[4]
  inhibition: 78 to 94%
[5]
  IC50: 0.0094 µg/mL (≈ 0.0317 µM)
[6]
  IC50: 1.86 to 24 nM
[7]
  MIC: 1.01 µg/mL (≈ 3.41 µM)
[8]
  MIC: 1.02 µg/mL (≈ 3.44 µM)
[9]
  MIC: 0.9 µg/mL (≈ 3.04 µM)
[14]
  Activity: Active
[15]
  Activity: 0.4046
[16]
  MIC: 0.64 µg/mL (≈ 2.16 µM)

## COc1cc2c(c(OC)c1C(C)=O)[C@H](O)[C@H](O)C(C)(C)O2
[1]
  Activity: 80.88%
[2]
  MIC: 4.1 µg/mL (≈ 13.8 µM)
[3]
  MIC: 3.88 µg/mL (≈ 13.1 µM)
[4]
  inhibition: 78 to 94%
[5]
  IC50: 1 µg/mL (≈ 3.38 µM)
[6]
  IC50: 1.86 to 24 nM
[7]
  MIC: 3.01 µg/mL (≈ 10.2 µM)
[8]
  MIC: 5.02 µg/mL (≈ 16.9 µM)
[9]
  MIC: 1.28 µg/mL (≈ 4.32 µM)
[14]
  Activity: Active
[15]
  Activity: 0.3611
[16]
  MIC: 1.54 µg/mL (≈ 5.2 µM)

## COc1cc(OC)c2c(c1C(C)=O)OC(C)(C)[C@H](O)[C@@H]2O
[1]
  Activity: 85.31%
[2]
  MIC: 2.24 µg/mL (≈ 7.56 µM)
[3]
  MIC: 2.18 µg/mL (≈ 7.36 µM)
[4]
  inhibition: 78 to 94%
[5]
  IC50: 0.88 µg/mL (≈ 2.97 µM)
[6]
  IC50: 10 nM
[7]
  MIC: 4.52 µg/mL (≈ 15.3 µM)
[8]
  MIC: 2.85 µg/mL (≈ 9.62 µM)
[9]
  MIC: 0.99 µg/mL (≈ 3.34 µM)
[10]
  viability at 6 h: 16%
[11]
  Activity: Non-Toxic
[12]
  Activity: Dose-dependent effect
[13]
  viability at 4 h: 20%
[14]
  Activity: Active
[15]
  Activity: 0.3888
[16]
  MIC: 0.92 µg/mL (≈ 3.1 µM)

## COc1cc2c(c(O)c1C(C)=O)C(=O)CC(C)(C)O2
[1]
  Activity: 80.65%
[2]
  MIC: 0.99 µg/mL (≈ 3.75 µM)
[3]
  MIC: 2.24 µg/mL (≈ 8.48 µM)
[4]
  inhibition: 78 to 94%
[5]
  IC50: 1.24 µg/mL (≈ 4.69 µM)
[6]
  IC50: 1.86 to 24 nM
[7]
  MIC: 1.67 µg/mL (≈ 6.32 µM)
[8]
  MIC: 3.12 µg/mL (≈ 11.8 µM)
[9]
  MIC: 1.02 µg/mL (≈ 3.86 µM)
[14]
  Activity: Active
[15]
  Activity: 0.3841
[16]
  MIC: 1 µg/mL (≈ 3.78 µM)

## COc1cc(O)c2c(c1C(C)=O)OC(C)(C)C(OC)C2Cl (configuration not stated)
[1]
  Activity: 93.25%
[2]
  MIC: 0.68 µg/mL (≈ 2.16 µM)
[3]
  MIC: 0.72 µg/mL (≈ 2.29 µM)
[4]
  inhibition: 90%
[5]
  IC50: 0.0102 µg/mL (≈ 0.0324 µM)
[6]
  IC50: 3.5 nM
[7]
  MIC: 0.87 µg/mL (≈ 2.76 µM)
[8]
  MIC: 0.87 µg/mL (≈ 2.76 µM)
[9]
  MIC: 0.68 µg/mL (≈ 2.16 µM)
[10]
  viability at 6 h: 16%
[11]
  Activity: Non-Toxic
[12]
  Activity: Dose-dependent effect
[13]
  viability at 4 h: 20%
[14]
  Activity: Active
[15]
  Activity: 0.4242
[16]
  MIC: 0.08 µg/mL (≈ 0.254 µM)

## COc1cc(OC)c2c(c1C(C)=O)OC(C)(C)C(O)C2Br (configuration not stated)
[4]
  inhibition: 78 to 94%
[6]
  IC50: 1.86 to 24 nM

## COc1cc(OC)c2c(c1C(C)=O)OC(C)(C)C(OC)C2Cl (configuration not stated)
[1]
  Activity: 86.37%
[2]
  MIC: 1 µg/mL (≈ 3.04 µM)
[3]
  MIC: 0.96 µg/mL (≈ 2.92 µM)
[4]
  inhibition: 78 to 94%
[5]
  IC50: 0.222 µg/mL (≈ 0.676 µM)
[6]
  IC50: 1.86 to 24 nM
[7]
  MIC: 1.02 µg/mL (≈ 3.1 µM)
[8]
  MIC: 1.07 µg/mL (≈ 3.25 µM)
[9]
  MIC: 0.21 µg/mL (≈ 0.639 µM)
[14]
  Activity: Active
[15]
  Activity: 0.3659
[16]
  MIC: 0.18 µg/mL (≈ 0.547 µM)

## COc1c(Br)c(OC)c(C(C)=O)c2c1C=CC(C)(C)O2
[1]
  Activity: 86.16%
[2]
  MIC: 2.13 µg/mL (≈ 6.24 µM)
[3]
  MIC: 1.99 µg/mL (≈ 5.83 µM)
[4]
  inhibition: 78 to 94%
[5]
  IC50: 0.124 µg/mL (≈ 0.364 µM)
[6]
  IC50: 1.86 to 24 nM
[7]
  MIC: 3.12 µg/mL (≈ 9.14 µM)
[8]
  MIC: 2.04 µg/mL (≈ 5.98 µM)
[9]
  MIC: 1.08 µg/mL (≈ 3.17 µM)
[14]
  Activity: Active
[15]
  Activity: 0.3634
[16]
  MIC: 0.99 µg/mL (≈ 2.9 µM)

## COc1ccc2c(c1)c(CC(=O)O)c(C)n2C(=O)c1ccc(Cl)cc1 [INDOMETHACIN]
[1]
  Activity: 85.64%
[5]
  IC50: 0.086 µg/mL (≈ 0.24 µM)
[15]
  Activity: 0.3834
